Source: PubChem BioAssay (The Scripps Research Institute Molecular Screening Center)
NPY Y1 blocker – blocks the human neuropeptide Y Y1 receptor. P25929. HEK293-CNG Y1 cells, membrane potential fluorescence; NPY at EC95, then isoproterenol. inhibition, % at 3.6 µM. actives 1% (n = 200,000). AID 1040;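 active means inhibition above the campaign mean inhibition of all tested compounds plus 3 SD, cut at about 20% in these data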;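 further: 0% = DMSO wells given NPY plus isoproterenol and 100% = isoproterenol alone without NPY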
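Material: HEK293 Y1/CNG channel cell line | Also added: NPY (25 nM), isoproterenol (1 µM), Ro 20-1724 (25 µM) | Compound: One concentration, 3.6 µM, in 0.4% DMSO | Schedule: 3 h dye uptake, 1 h room-temperature compound, 45 min post-isoproterenol | Signal: Membrane-potential fluorescent dye readout | Read-out: % inhibition of NPY effect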
NPY2 pot ag – potentiators or agonists of human neuropeptide Y receptor Y2. actives 0.45% (n = 220,000). activation, % at 3.6 µM. cells expressing NPY-Y2, potentiator/agonist read-out. AID 1359. P49146; in the data active means activation above about 27%;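 further: cells stimulated with NPY near EC25 plus isoproterenol at EC100; 0% = vehicle plus submaximal agonist and 100% = vehicle plus saturating agonist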
Target sequence (P49146 whole entry, looked up): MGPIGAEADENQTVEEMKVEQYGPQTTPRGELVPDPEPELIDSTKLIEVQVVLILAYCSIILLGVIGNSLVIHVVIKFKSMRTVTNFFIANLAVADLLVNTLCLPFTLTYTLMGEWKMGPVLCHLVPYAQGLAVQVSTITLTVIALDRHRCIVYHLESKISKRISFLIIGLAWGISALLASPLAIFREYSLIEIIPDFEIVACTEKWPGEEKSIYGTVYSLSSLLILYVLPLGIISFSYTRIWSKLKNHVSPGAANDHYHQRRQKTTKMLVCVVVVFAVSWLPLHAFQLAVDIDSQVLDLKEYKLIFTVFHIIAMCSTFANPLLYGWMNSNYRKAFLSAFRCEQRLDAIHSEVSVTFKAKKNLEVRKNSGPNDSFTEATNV
NPY-Y1 PAM-ag – potentiates or activates human NPY-Y1 receptor; activation, % at 3.6 µM; actives 0.37% (n = 220,000); AID 1304; P25929; NPY-Y1 expressing cells, potentiator/agonist activation; in the data active means activation above about 33%, passing the limit was not always enough;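 further: cells stimulated with NPY at EC10 then isoproterenol at EC100; 0% = low agonist plus stimulus and 100% = saturating agonist plus stimulus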
NPY Y2 blocker – NPY-Y2 (human) receptor antagonism. NPY-Y2 expressing cells, antagonist mode. AID 793. actives 0.99% (n = 140,000). inhibition, % at 2.7 µM;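 further: 0% = vehicle with agonist challenge and 100% = reference antagonist with challenge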
NPY-Y1 ant conf – human NPY-Y1 antagonism, confirmation. actives 21% (n = 1,200). inhibition, % at 3.6 µM. shares compounds with NPY Y1 blocker. AID 1254. HEK293-CNG NPY-Y1, membrane potential fluorescence, cAMP; NPY challenge against isoproterenol-raised cAMP; in the data active means inhibition above about 20%;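 further: 0% = vehicle with agonist plus stimulus and 100% = stimulus alone without agonist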
NPY-Y2 antag ct – antagonizes human NPY-Y2, counter-screen to NPY-Y1 antagonists; actives 28% (n = 1,200); inhibition, % at 3.6 µM; HEK293 NPY-Y2 CNG membrane potential fluorescence, antagonism; cells given NPY, then isoproterenol; shares compounds with NPY Y1 blocker;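 further: 0% = DMSO with agonist challenge and 100% = reference antagonist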
* = called active by the depositor. Rows were chosen to be rich in hits. Some 1.9% of all compounds tested hit in one or more screens of this group. Unless noted, no stated cut-off is given here; in the data, active means inhibition above about 17%; inactive means the rest.

Screening CCNC(=O)OCc1cn(-c2ccccc2)nn1 returned NPY Y1 blocker -1, NPY2 pot ag 2 and NPY-Y1 PAM-ag 1.
Screening O=C(NC1CCCCC1)C(c1ccc(O)cc1)N(CC1CCCO1)C(=O)C1COc2ccccc2O1 (stereo not given) returned NPY Y1 blocker 14, NPY2 pot ag -8, NPY-Y1 PAM-ag -21 and NPY Y2 blocker 9.
COc1ccccc1OCC(=O)Nc1cccc(-c2nc3ccccc3o2)c1 was read as NPY Y1 blocker 20*, NPY2 pot ag -27, NPY-Y1 PAM-ag -67, NPY Y2 blocker 14, NPY-Y1 ant conf 16 and NPY-Y2 antag ct 10.
N#C/C(=N\Nc1cccc(Cl)c1)C(=O)c1ccccc1 was read as NPY Y1 blocker 7, NPY2 pot ag 25, NPY-Y1 PAM-ag 38 and NPY Y2 blocker 5.
For O=[N+]([O-])c1cccnc1NCc1cccs1 the results were NPY Y1 blocker -1, NPY2 pot ag -11 and NPY-Y1 PAM-ag -28.
For Cc1cc(C(=O)c2ccc(Cl)cc2)c(NC(=O)CCl)s1 the results were NPY Y1 blocker 2, NPY2 pot ag -1, NPY-Y1 PAM-ag -13 and NPY Y2 blocker 2.
For COC(=O)c1ccc(NC(=O)CN2C(=O)C3C4C=CC(C4)C3C2=O)cc1 (stereo not given) the results were NPY Y1 blocker 23*, NPY2 pot ag -3, NPY-Y1 PAM-ag 16, NPY Y2 blocker 4, NPY-Y1 ant conf 3 and NPY-Y2 antag ct 3.
`Cc1nn(S(=O)(=O)c2cccs2)c(C)c1Sc1ccc([N+](=O)[O-])cc1` gave NPY Y1 blocker 10, NPY2 pot ag 7, NPY-Y1 PAM-ag -5 and NPY Y2 blocker 5.
`COc1ccc(-c2nnc3sc(C4CCCCC4)nn23)cc1OC` gave NPY Y1 blocker 33*, NPY2 pot ag -40, NPY-Y1 PAM-ag -80, NPY Y2 blocker 16, NPY-Y1 ant conf 24* and NPY-Y2 antag ct 38*.
`COC(=O)c1ccc(COC(=O)CNC(=O)c2ccc(-c3ccccc3)cc2)cc1` gave NPY Y1 blocker 21*, NPY2 pot ag -7, NPY-Y1 PAM-ag -7, NPY Y2 blocker 4, NPY-Y1 ant conf -2 and NPY-Y2 antag ct 2.
Screening CCOC(=O)c1c(CSc2ccccc2)n(C)c2ccc(O)c(CN3CCOCC3)c12 returned NPY Y1 blocker 38*, NPY2 pot ag -36, NPY-Y1 PAM-ag -57, NPY-Y1 ant conf 30* and NPY-Y2 antag ct 9.
`Cc1ccc(Cc2cnc(N3C(=N)SC(C)C3=O)s2)cc1` (stereo not given) gave NPY Y1 blocker 26*, NPY2 pot ag -35, NPY-Y1 PAM-ag -26, NPY-Y1 ant conf 12 and NPY-Y2 antag ct 12.
Cc1cc(C(=O)N/N=C(\CCC(=O)O)c2cccs2)c2ccccc2n1 was read as NPY Y1 blocker 35*, NPY2 pot ag 14, NPY-Y1 PAM-ag 1, NPY-Y1 ant conf -6 and NPY-Y2 antag ct 3.
Brc1ccc(-c2nnc3c4ccccc4nc(N4CCOCC4)n23)cc1 was read as NPY Y1 blocker 2, NPY2 pot ag 3, NPY-Y1 PAM-ag -7 and NPY Y2 blocker 2.
`Cn1cccc1CC(=O)N/N=C/C=C/c1ccco1` gave NPY Y1 blocker -4, NPY2 pot ag 6, NPY-Y1 PAM-ag 11 and NPY Y2 blocker 2.
Screening CCNCc1ccc(OCc2ccccc2F)c(OC)c1 returned NPY Y1 blocker 3, NPY2 pot ag -3 and NPY-Y1 PAM-ag -17.
For Cc1cccc(C(=O)Nc2cccc(OC(=O)c3cccc(C)c3)c2)c1 the results were NPY Y1 blocker 27*, NPY2 pot ag -24, NPY-Y1 PAM-ag -3, NPY Y2 blocker 17, NPY-Y1 ant conf 17 and NPY-Y2 antag ct 11.
Screening O=C(COC(=O)CCC(=O)c1ccc2c(c1)OCCO2)NCc1ccc2c(c1)OCO2 returned NPY Y1 blocker 21*, NPY2 pot ag -12, NPY-Y1 PAM-ag -28, NPY Y2 blocker 7, NPY-Y1 ant conf 12 and NPY-Y2 antag ct 9.
For Cc1onc(-c2ccccc2)c1C(=O)c1ccccc1 the results were NPY2 pot ag 5 and NPY-Y1 PAM-ag 3.
For CC(C)c1ccc(NC(=S)NNC(=O)c2cccs2)cc1 the results were NPY Y1 blocker 4, NPY2 pot ag 6 and NPY-Y1 PAM-ag 2.
`COc1ccc(-n2nc3c(c2NC(=O)c2c(-c4ccccc4Cl)noc2C)CS(=O)(=O)C3)cc1` gave NPY Y1 blocker 38*, NPY2 pot ag 2, NPY-Y1 PAM-ag 6, NPY Y2 blocker 11, NPY-Y1 ant conf 9 and NPY-Y2 antag ct 11.
CC(=O)CSc1nnc(-c2ccc3c(c2)OCO3)o1 was read as NPY Y1 blocker 21*, NPY2 pot ag -21, NPY-Y1 PAM-ag -31, NPY Y2 blocker 7, NPY-Y1 ant conf 7 and NPY-Y2 antag ct 6.
`COc1ccccc1CNC(=O)c1c(N)n(CCCN2CCOCC2)c2nc3ccccc3nc12` gave NPY Y1 blocker 23*, NPY2 pot ag -5, NPY-Y1 PAM-ag -12, NPY Y2 blocker 14, NPY-Y1 ant conf 9 and NPY-Y2 antag ct 7.
O=C(O)CCSc1nnc(-c2ccc3c(c2)OCO3)o1 was read as NPY Y1 blocker 12, NPY2 pot ag -33, NPY-Y1 PAM-ag -44 and NPY Y2 blocker 14.
For O=C(N/N=C/c1ccco1)c1cccc(N2Cc3ccccc3C2)c1 the results were NPY Y1 blocker -1, NPY2 pot ag 4 and NPY-Y1 PAM-ag 4.
`Cc1cc([N+](=O)[O-])nn1CCCC(=O)Nc1cc(Cl)ccc1Cl` gave NPY Y1 blocker 2, NPY2 pot ag 13 and NPY-Y1 PAM-ag -7.
For N#Cc1nc(-c2ccc(F)cc2)oc1NCc1cccc2c1OCO2 the results were NPY Y1 blocker 22*, NPY2 pot ag -9, NPY-Y1 PAM-ag -25, NPY Y2 blocker 15, NPY-Y1 ant conf 16 and NPY-Y2 antag ct 15.
`Nc1nc(N2CCN(C/C=C/c3ccccc3)CC2)nc2ccccc12` gave NPY Y1 blocker 22*, NPY2 pot ag 11, NPY-Y1 PAM-ag -22, NPY Y2 blocker 9, NPY-Y1 ant conf 15 and NPY-Y2 antag ct 3.
Screening COc1ccc([N+](=O)[O-])cc1N(CC(O)CN(CC(C)C)CC(C)C)S(=O)(=O)c1ccccc1 (stereo not given) returned NPY Y1 blocker 69*, NPY2 pot ag -13, NPY-Y1 PAM-ag -22, NPY Y2 blocker 17, NPY-Y1 ant conf 30* and NPY-Y2 antag ct 14.
COc1cc(C2C(C(=O)c3ccco3)=C(O)C(=O)N2CCc2ccccc2)ccc1O (stereo not given) was read as NPY Y1 blocker 13, NPY2 pot ag -2, NPY-Y1 PAM-ag -3 and NPY Y2 blocker 8.
